Sampled rows, rich in hits. Any-hit rate of the full collection: about 2.8%.
ABHD4 inh = ABHD4 inhibitors, primary screen, biochemical, fluorescence polarization, mouse. (Lyso)-N-acylphosphatidylethanolamine lipase (Mus musculus), Q8VD66. purified mABHD4, FP-Rh probe fluorescence polarization. inhibition, % at 8.92 µM. 370,000 tested, 0.54% active. AID 720543, 2013;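 active means inhibition exceeding the mean over every tested compound plus 3 SD, cut at about 30% in these data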;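 further: 0% = plate median of compound wells and 100% = S159A mutant with DMSO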
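Doses – 8.92 µM, single dose · Material – wild-type mouse ABHD4 protein · Replication – single well per compound (singlicate) · Measure – percent inhibition of probe binding, normalized to plate controls · Schedule – 45 min compound pre-incubation plus 60 min probe step, 25 °C · Detection – fluorescence polarization with parallel and perpendicular emission, 525/598 nm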
PAFAH2 inh = PAFAH2 enzyme inhibitors, primary screen, biochemical, fluorescence polarization, human; Platelet-activating factor acetylhydrolase 2, cytoplasmic (Homo sapiens), Q99487; recombinant PAFAH2, FP-rhodamine activity probe; inhibition, % at 3.39 µM; 340,000 tested, 0.99% active; AID 492956, 2010;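 active means inhibition above the mean over all tested compounds plus 3 SD, cut at about 30% in these data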;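 further: inhibitors block probe labeling of enzyme so polarization drops; 0% = enzyme with DMSO and 100% = wells lacking PAFAH2 protein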
PAFAH1B2 inh = PAFAH1B2 enzyme inhibitors, primary screen, biochemical, fluorescence polarization, human; recombinant PAFAH1B2, FP-rhodamine activity probe; inhibition, % at 3.39 µM; 340,000 tested, 1.2% active;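 active means inhibition above the mean of all tested compounds plus 3 SD, cut at about 24% in these data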;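 further: 0% = enzyme with DMSO and 100% = wells lacking PAFAH1B2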
Target sequence (P68402 whole entry, looked up): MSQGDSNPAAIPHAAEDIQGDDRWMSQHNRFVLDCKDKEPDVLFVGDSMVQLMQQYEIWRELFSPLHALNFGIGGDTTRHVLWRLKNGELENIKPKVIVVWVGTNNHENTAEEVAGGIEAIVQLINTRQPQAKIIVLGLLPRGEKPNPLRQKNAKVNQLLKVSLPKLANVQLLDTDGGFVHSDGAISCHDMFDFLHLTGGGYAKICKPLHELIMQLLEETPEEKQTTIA
HTRA1 inhibitor = HTRA1 serine protease inhibitors, primary screen, biochemical, fluorescence polarization, HTS; inhibition, % at 5.96 µM; 340,000 tested, 0.5% active; recombinant HTRA1, FP-rhodamine activity-based probe; Q92743; AID 504803, 2011; in the data active means inhibition above about 36%;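 further: 0% = enzyme with DMSO and 100% = wells lacking enzyme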
PAFAH1B3 inh = PAFAH1B3 enzyme inhibitors, primary screen, biochemical, fluorescence polarization, human; inhibition, % at 3.39 µM; Platelet-activating factor acetylhydrolase IB subunit alpha1 (Homo sapiens), Q15102; recombinant PAFAH1B3, FP-rhodamine probe; 340,000 tested, 0.28% active;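 active means inhibition above the screen-wide average of all tested compounds plus 3 SD, cut at about 25% in these data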;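 further: 0% = enzyme with DMSO only and 100% = wells lacking PAFAH1B3 protein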
Target sequence (Q15102 whole entry, looked up): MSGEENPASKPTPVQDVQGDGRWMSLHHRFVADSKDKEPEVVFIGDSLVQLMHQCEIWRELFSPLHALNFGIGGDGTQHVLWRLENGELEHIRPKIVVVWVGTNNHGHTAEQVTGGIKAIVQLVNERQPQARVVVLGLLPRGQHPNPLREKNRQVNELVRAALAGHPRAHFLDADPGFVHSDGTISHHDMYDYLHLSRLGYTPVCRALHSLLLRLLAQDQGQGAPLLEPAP
pPAFAH FP inh = pPAFAH enzyme inhibitors, primary screen, biochemical, fluorescence polarization, human | recombinant pPAFAH, FP-rhodamine probe fluorescence polarization | inhibition, % at 3.39 µM | 330,000 tested, 1.5% active | AID 463082, 2010;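 active means inhibition above the mean inhibition across the screen plus 3 SD, cut at about 25% in these data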;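 further: inhibitors block binding of the rhodamine activity-based probe so polarization drops; 0% = enzyme with DMSO and 100% = wells lacking pPAFAH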
The depositor's hits bear a star.

Results for O=C(NCCc1c[nH]c2ccccc12)OCc1cn(Cc2ccc(C(F)(F)F)cc2)nn1 ?
ABHD4 inh: -2

How did O=S1(=O)c2ccc(Br)cc2OC[C@H](Cc2ccccc2)N1Cc1cn(Cc2ccc(F)cc2)nn1 do in these assays?
ABHD4 inh: -6

How did O[C@H](COc1ccccc1)CN1CCC(C(O)(c2ccccc2)c2ccccc2)CC1 do in these assays?
ABHD4 inh: 1

What do the screens show for `Cc1cccc(NC(=O)Cn2cnc3ccc(S(=O)(=O)N4CCC(C)CC4)cc3c2=O)n1`?
ABHD4 inh: -5; PAFAH2 inh: -1; PAFAH1B2 inh: 24*; HTRA1 inhibitor: -5; PAFAH1B3 inh: 1; pPAFAH FP inh: 1

What do the screens show for `Cc1ccc(C(=O)NC(=S)N2CCN(c3ccc([N+](=O)[O-])cc3)CC2)cc1`?
ABHD4 inh: -13; PAFAH2 inh: -6; PAFAH1B2 inh: 1; HTRA1 inhibitor: 0; PAFAH1B3 inh: 3; pPAFAH FP inh: 2

What do the screens show for `CNC(=O)c1cc(C(=O)c2ccc(Cl)cc2)c(Br)[nH]1`?
ABHD4 inh: 0; PAFAH2 inh: -1; PAFAH1B2 inh: 37*; HTRA1 inhibitor: -2; PAFAH1B3 inh: 2; pPAFAH FP inh: 1

How did S=c1[nH]nc(-c2ccccc2)n1/N=C/C=C/c1ccco1 do in these assays?
ABHD4 inh: 27; PAFAH2 inh: 11; PAFAH1B2 inh: 1; HTRA1 inhibitor: 13; PAFAH1B3 inh: 15; pPAFAH FP inh: 31*

Results for Cc1cccc(NC(=O)CNC(=O)[C@@H](Cc2ccccc2)NC(=O)[C@H]2O[C@@H](n3ccc(=O)[nH]c3=O)[C@H](O)[C@@H]2O)c1C ?
ABHD4 inh: -3

How did c1coc(-c2nnc(-c3ccco3)nn2)c1 do in these assays?
ABHD4 inh: 27; PAFAH2 inh: 32*; PAFAH1B2 inh: 18; HTRA1 inhibitor: 11; PAFAH1B3 inh: 19; pPAFAH FP inh: 32*

How did Cc1ccc(NS(=O)(=O)c2ccc3[nH]c(=O)[nH]c3c2)cc1 do in these assays?
ABHD4 inh: -10; PAFAH2 inh: 1; PAFAH1B2 inh: 6; HTRA1 inhibitor: -8; PAFAH1B3 inh: 11; pPAFAH FP inh: 22

Results for O=C(CSc1ccccc1)NC(=O)NCc1ccccc1 ?
ABHD4 inh: 0; PAFAH2 inh: 5; PAFAH1B2 inh: 32*; HTRA1 inhibitor: -5; PAFAH1B3 inh: 2; pPAFAH FP inh: 6

Results for O=c1cc(-c2ccc([N+](=O)[O-])cc2)nc2cc(-c3ccc(F)cc3)[nH]n12 ?
ABHD4 inh: 20; PAFAH2 inh: 17; PAFAH1B2 inh: 58*; HTRA1 inhibitor: 1; PAFAH1B3 inh: 10; pPAFAH FP inh: 33*

How did O=C(CN1CCN(c2nc(-c3ccccc3)cs2)CC1)Nc1ccc(F)cc1F do in these assays?
ABHD4 inh: 3

Results for Cc1n[nH]c(=S)n1/N=C/c1ccc(OCc2ccc(Cl)cc2)cc1 ?
ABHD4 inh: -3; PAFAH2 inh: 10; PAFAH1B2 inh: 28*; HTRA1 inhibitor: -13; PAFAH1B3 inh: 6; pPAFAH FP inh: 5

Results for COc1cc(/C=C/C(=O)OCC(=O)Nc2cc(C)on2)ccc1OCC#N ?
ABHD4 inh: -1; PAFAH2 inh: 26; PAFAH1B2 inh: 10; HTRA1 inhibitor: 1; PAFAH1B3 inh: 7

How did CCN(CC)S(=O)(=O)c1cccc(N=Nc2sc(N)nc2C)c1 do in these assays?
ABHD4 inh: 4; PAFAH2 inh: 13; PAFAH1B2 inh: -2; HTRA1 inhibitor: 10; PAFAH1B3 inh: 4; pPAFAH FP inh: 26*

What do the screens show for `Cc1ccc(NC(=O)[C@H]2CC(=O)O[C@@H]2c2ccccc2)c(C)c1`?
ABHD4 inh: -7

Results for COC(=O)c1cnn(-c2ccc(F)cc2F)c1/C=N/NC(=S)Nc1ccccc1 ?
ABHD4 inh: -4

What do the screens show for `Cc1cccc(NC(=O)n2ccc3ccc(-c4ccc5cc[nH]c5c4)cc32)c1`?
ABHD4 inh: -33

What do the screens show for `Cc1ccccc1C1CCC2(CCC(=O)N2CC[C@@H](O)c2ccccc2)CC1` (some centres not stated)?
ABHD4 inh: 6

How did CC(NC(=O)COC(=O)c1ccc([N+](=O)[O-])s1)c1ccccc1 (configuration not stated) do in these assays?
ABHD4 inh: -1; PAFAH2 inh: 7; PAFAH1B2 inh: 9; HTRA1 inhibitor: 22; PAFAH1B3 inh: 16; pPAFAH FP inh: 25*

How did N#Cc1c(N2CCCC2)nc(N)c2c(N)nc(N3CCCC3)cc12 do in these assays?
ABHD4 inh: -2; PAFAH2 inh: 59*; PAFAH1B2 inh: 41*; HTRA1 inhibitor: 23; PAFAH1B3 inh: 63*; pPAFAH FP inh: 16

What do the screens show for `O=C(COC(=O)c1ccccc1O)Nc1ccc2ccccc2c1`?
ABHD4 inh: 2; PAFAH2 inh: 2; PAFAH1B2 inh: 0; HTRA1 inhibitor: -2; PAFAH1B3 inh: 8; pPAFAH FP inh: -7

What do the screens show for `CC(=O)CC[C@@H]1CC[C@]2(CCCN(S(C)(=O)=O)C2)O1`?
ABHD4 inh: -4

How did Cc1cc(O)ccc1Nc1cc(-c2cccc(N(C)C)c2)ncn1 do in these assays?
ABHD4 inh: 6

Results for NC(=O)C1CC(=O)N(c2ccc(OCc3ccc(Cl)cc3)cc2)C1 (configuration not stated) ?
ABHD4 inh: -1; PAFAH2 inh: -6; PAFAH1B2 inh: 28*; HTRA1 inhibitor: 5; PAFAH1B3 inh: 4; pPAFAH FP inh: 9

What do the screens show for `O=C(NNC(=S)Nc1ccc(Cl)c(Cl)c1)c1cccc([N+](=O)[O-])c1`?
ABHD4 inh: 17; pPAFAH FP inh: 32*

What do the screens show for `COc1cccc(/C=N/N2CCN(c3ccc(Cl)cc3)CC2)c1OC`?
ABHD4 inh: 1; PAFAH2 inh: 0; PAFAH1B2 inh: 33*; HTRA1 inhibitor: 0; PAFAH1B3 inh: 5; pPAFAH FP inh: 5
